# Results published in ChEMBL document CHEMBL5303300, “EUbOPEN Chemogenomics Library - Multiplex” (2023).
# Values joined by “and” are separate entries in the source; they are usually repeats but may differ in a detail not shown here. Equal entries are not always repeated.
# Tested on: Fibroblast
# Assay: Multiplex assay against human fibroblast
# Assay type: toxicity, cell-based
# Settings: number of replicates 2
# How it was run: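 Hoechst33342, BioTracker Green Microtubule Cytoskeleton Dye, MitoTracker Red and Annexin V Alexa Fluor 680 were added to live cells at seeding, and imaging on a CQ1 microscope at 37°C and 5% CO2 followed compound addition. Gating by CellPathfinder machine learning separated cells into Hoechst high-intensity objects or normal cells, then normal cells into healthy, pyknosed or fragmented nuclei, then pyknosed cells into mitotic or apoptotic. Per cents of healthy-nucleus cells are reported for the tubulin, mitochondrial-mass and membrane-permeability phenotypes.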
# [1] = 12 h, 1 µM, compound concentration 1 uM
# [2] = 12 h, 10 µM, compound concentration 10 uM
# [3] = 24 h, 1 µM, compound concentration 1 uM
# [4] = 24 h, 10 µM, compound concentration 10 uM
# [5] = 48 h, 1 µM, compound concentration 1 uM
# [6] = 48 h, 10 µM, compound concentration 10 uM
compound,measurement,setting,value
CC1=C(C)C(=O)C(C(CCCCCC(=O)O)c2ccccc2)=C(C)C1=O (configuration not stated) [SERATRODAST],Population Apoptotic (%),[1],50% and 60%
same,Population Fragmented Nuclei (%),[1],6% and 11%
same,Population Healthy Nuclei (%),[1],57% and 79%
same,Population Hoechst High Intensity Objects (%),[1],0%
same,Population Membrane Permeable-Phenotype (%),[1],5% and 2%
same,Population Mitochondria Different-Phenotype (%),[1],0% and 2%
same,Population Mitotic Cells (%),[1],50% and 40%
same,Population Normal (%),[1],99% and 100%
same,Population Tubulin-Different-Phenotype (%),[1],5% and 3%
same,Total Cell Count,[1],128 and 228
same,Population Apoptotic (%),[2],35% and 25%
same,Population Fragmented Nuclei (%),[2],12% and 18%
same,Population Healthy Nuclei (%),[2],79% and 75%
same,Population Hoechst High Intensity Objects (%),[2],0%
same,Population Membrane Permeable-Phenotype (%),[2],6% and 5%
same,Population Mitochondria Different-Phenotype (%),[2],1%
same,Population Mitotic Cells (%),[2],64% and 75%
same,Population Normal (%),[2],100%
same,Population Pyknosed Nuclei (%),[2],8% and 6%
same,Population Tubulin-Different-Phenotype (%),[2],15% and 8%
same,Total Cell Count,[2],167 and 192
same,Population Apoptotic (%),[3],67% and 52%
same,Population Fragmented Nuclei (%),[3],3% and 13%
same,Population Healthy Nuclei (%),[3],64% and 76%
same,Population Hoechst High Intensity Objects (%),[3],0%
same,Population Membrane Permeable-Phenotype (%),[3],7% and 2%
same,Population Mitochondria Different-Phenotype (%),[3],1% and 0%
same,Population Mitotic Cells (%),[3],32% and 47%
same,Population Normal (%),[3],99% and 100%
same,Population Tubulin-Different-Phenotype (%),[3],9% and 1%
same,Total Cell Count,[3],128 and 230
same,Population Fragmented Nuclei (%),[4],11% and 14%
same,Population Healthy Nuclei (%),[4],81%
same,Population Hoechst High Intensity Objects (%),[4],0%
same,Population Membrane Permeable-Phenotype (%),[4],3%
same,Population Mitochondria Different-Phenotype (%),[4],0% and 1%
same,Population Mitotic Cells (%),[4],36% and 85%
same,Population Normal (%),[4],100%
same,Population Pyknosed Nuclei (%),[4],6% and 3%
same,Population Tubulin-Different-Phenotype (%),[4],8% and 9%
same,Total Cell Count,[4],171 and 193
same,Population Apoptotic (%),[5],79% and 52%
same,Population Fragmented Nuclei (%),[5],9% and 16%
same,Population Healthy Nuclei (%),[5],65% and 75%
same,Population Hoechst High Intensity Objects (%),[5],0%
same,Population Membrane Permeable-Phenotype (%),[5],3% and 1%
same,Population Mitochondria Different-Phenotype (%),[5],0%
same,Population Mitotic Cells (%),[5],20% and 47%
same,Population Normal (%),[5],99% and 100%
same,Population Tubulin-Different-Phenotype (%),[5],3% and 2%
same,Total Cell Count,[5],133 and 248
same,Population Apoptotic (%),[6],40% and 36%
same,Population Fragmented Nuclei (%),[6],15% and 21%
same,Population Healthy Nuclei (%),[6],81% and 73%
same,Population Hoechst High Intensity Objects (%),[6],0%
same,Population Membrane Permeable-Phenotype (%),[6],2% and 1%
same,Population Mitochondria Different-Phenotype (%),[6],0%
same,Population Mitotic Cells (%),[6],60% and 63%
same,Population Normal (%),[6],100%
same,Population Pyknosed Nuclei (%),[6],2% and 5%
same,Population Tubulin-Different-Phenotype (%),[6],6% and 5%
same,Total Cell Count,[6],171 and 213
